Data on 2 compounds can be found in ChEMBL document CHEMBL4316592, “Synthesis of new derivatives of boehmeriasin A and their biological evaluation in liver cancer” (Eur J Med Chem, 2019).

Experiment [1] relates to Mahlavu. In words: Induction of apoptosis in human Mahlavu cells assessed as viable cells at 1 uM after 72 hrs by Annexin V-FITC/propidium iodide staining-based flow cytometric analysis (reference value: 96.05%). In kind it is functional. Conditions: read-out: Activity. On the technique in general: In flow cytometry, cells or beads pass a laser one at a time.
The test system of experiment [2] is Mahlavu. In words: Induction of apoptosis in human Mahlavu cells assessed as necrotic cells at 1 uM after 24 hrs by Annexin V-FITC/propidium iodide staining-based flow cytometric analysis (reference value: 0.13%). In kind it is functional.
Experiment [3] deals with Mahlavu. In words: Induction of apoptosis in human Mahlavu cells assessed as necrotic cells at 1 uM after 48 hrs by Annexin V-FITC/propidium iodide staining-based flow cytometric analysis (reference value: 0.07%). In kind it is functional.
A short description of experiment [4]: Cytotoxicity against human FOCUS cells after 72 hrs by SRB assay. In kind it is functional, cell-based. Conditions: Homo sapiens, 72 h; read-out: IC50. In outline:
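SRB assay. Cells plated per well (HCT116 3000; Huh7, Hep3B, HepG2, MCF-7 2000; Mahlavu, FOCUS, SNU475 1000) and grown 24 h. Compounds came from 20 mM DMSO stocks and were tested in triplicate, 40 to 2,5 (or 2,5 to 0,03) per printed range, for 72 h. Cells fixed in 10% TCA, stained with 0.4% SRB, dye dissolved in 10 mM Tris, A515 read. IC50 derived after DMSO normalization.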

The subject of experiment [5] is Huh-7. In words: Induction of apoptosis in human HuH7 cells assessed as necrotic cells at 1 uM after 48 hrs by Annexin V-FITC/propidium iodide staining-based flow cytometric analysis (reference value: 0.02%). In kind it is functional.
The test system of experiment [6] is Huh-7. As to the kind of experiment: Cell cycle arrest in human HuH7 cells assessed as accumulation of cells at subG1 phase at 1 uM after 72 hrs by propidium iodide staining-based flow cytometric analysis (reference value: 4.7%). In kind it is functional.
Experiment [7] has as its system Huh-7. As to the kind of experiment: Cell cycle arrest in human HuH7 cells assessed as accumulation of cells at S phase at 1 uM after 72 hrs by propidium iodide staining-based flow cytometric analysis (reference value: 15.5%). In kind it is functional.
Experiment [8] has as its system Huh-7. As to the kind of experiment: Cytotoxicity against human HuH7 cells after 24 hrs by RTCA analysis. Conditions: Huh-7, 24 h. In kind it is functional, cell-based. In outline:
(§1)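 xCELLigence impedance real-time growth assay. Huh7 (2000) or Mahlavu (1000) cells plated, treated after 24 h at log phase with a 2-fold dilution series (4 steps) from a top concentration of 1. Cell index recorded every 10 min for 24 h, then every 30 min. Growth inhibition normalized to DMSO; IC50 taken at 24, 48, 72 h.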

Experiment [9] deals with Huh-7. In words: Cell cycle arrest in human HuH7 cells assessed as accumulation of cells at S phase at 1 uM after 24 hrs by propidium iodide staining-based flow cytometric analysis (reference value: 14.2%). In kind it is functional.
For experiment [10], the system named is Mahlavu. As to the kind of experiment: Cell cycle arrest in human Mahlavu cells assessed as accumulation of cells at G2/M phase at 1 uM after 72 hrs by propidium iodide staining-based flow cytometric analysis (reference value: 20%). In kind it is functional.
For experiment [11], the system named is Huh-7. In words: Down-regulation of cyclin-B1 protein expression in human HuH7 cells at 1 uM after 24 to 72 hrs by Western blot analysis. In kind it is functional, cell-based. In general terms: In western blotting, separated proteins are transferred to a membrane and probed.
In experiment [12] the test system is Huh-7. As to the kind of experiment: Induction of apoptosis in human HuH7 cells assessed as viable cells at 1 uM after 72 hrs by Annexin V-FITC/propidium iodide staining-based flow cytometric analysis (reference value: 97.20%). In kind it is functional. As to conditions: Huh-7, 72 h, read-out: Activity.
For a further experiment, the system named is MCF-10A. In words: Cytotoxicity against human MCF10A cells after 72 hrs by SRB assay. In kind it is cell-based. A general note: The SRB assay estimates cell density from bound dye.
Experiment [13] deals with Huh-7. As to the kind of experiment: Induction of apoptosis in human HuH7 cells assessed as increase in cytochrome C levels at 1 uM by Hoechst staining-based assay. In kind it is functional, cell-based.
Experiment [14] has as its system Huh-7. In words: Induction of apoptosis in human HuH7 cells assessed as early apoptotic cells at 1 uM after 48 hrs by Annexin V-FITC/propidium iodide staining-based flow cytometric analysis (reference value: 0.02%). In kind it is functional.
Experiment [15] concerns Huh-7. In words: Cytotoxicity against human HuH7 cells after 48 hrs by RTCA analysis. In kind it is functional, cell-based. Conditions: Huh-7, 48 h. Summed up: as §1
Experiment [16] has as its system Huh-7. In words: Cell cycle arrest in human HuH7 cells assessed as accumulation of cells at subG1 phase at 1 uM after 48 hrs by propidium iodide staining-based flow cytometric analysis (reference value: 3.2%). In kind it is functional.
Experiment [17] relates to Mahlavu. As to the kind of experiment: Induction of apoptosis in human Mahlavu cells assessed as early apoptotic cells at 1 uM after 48 hrs by Annexin V-FITC/propidium iodide staining-based flow cytometric analysis (reference value: 0%). In kind it is functional.
Experiment [18] relates to Huh-7. In words: Induction of apoptosis in human HuH7 cells assessed as necrotic cells at 1 uM after 72 hrs by Annexin V-FITC/propidium iodide staining-based flow cytometric analysis (reference value: 0.43%). In kind it is functional.
Experiment [19] relates to Huh-7. As to the kind of experiment: Induction of apoptosis in human HuH7 cells assessed as late apoptotic cells at 1 uM after 48 hrs by Annexin V-FITC/propidium iodide staining-based flow cytometric analysis (reference value: 2.53%). In kind it is functional.
In experiment [20] the test system is Mahlavu. In words: Cytotoxicity against human Mahlavu cells after 72 hrs by RTCA analysis. In kind it is functional, cell-based. Summed up:
as §1

For experiment [21], the system named is Huh-7. In words: Down-regulation of CDK1 protein expression in human HuH7 cells at 1 uM after 24 to 72 hrs by Western blot analysis. In kind it is functional, cell-based.
The test system of experiment [22] is Mahlavu. In words: Induction of apoptosis in human Mahlavu cells assessed as apoptotic body formation at 1 uM by Hoechst staining-based assay. In kind it is functional, cell-based.
For experiment [23], the system named is Mahlavu. In words: Induction of apoptosis in human Mahlavu cells assessed as viable cells at 1 uM after 48 hrs by Annexin V-FITC/propidium iodide staining-based flow cytometric analysis (reference value: 98.48%). In kind it is functional. As to conditions: read-out: Activity.

pIC50: −log10 of the molar value. Activity calls are given as the source filed them. The calls are words filed in the database; no cut-off is given here.

As for `COc1ccc2c3c(c4cc(OC)c(OC)cc4c2c1)CN1CCCC[C@@H]1C3`, the viability at 1 µM turned out to be 85.3% with Mahlavu [1], 83.4% with Huh-7 [12] and 91.8% with Mahlavu [23]. The Activity was 0.57% in the experiment with Mahlavu [2]; 1.16% in the experiment with Mahlavu [3]; 0.07% with Huh-7 [5]; 57.5% with Huh-7 [6]; 8.7% in the experiment with Huh-7 [7]; 15.9% with Huh-7 [9]. In addition, the Activity with Mahlavu [10] was found to be 49.9%; in the experiment on Huh-7 [14], 0.18%; in the experiment on Huh-7 [16], 7.5%; in the experiment with Mahlavu [17] it was 0%; in the experiment with Huh-7 [18], 0.34%; with Huh-7 [19], 5.96%. Besides, the pIC50 (as a rule, −log10 of the IC50, conventionally taken in molar units) was 7.70 in experiment [4]; 5.85 in the experiment on Huh-7 [8]; 6.85 in the experiment on MCF-10A; 6.15 in the experiment with Huh-7 [15]; 6.22 in the experiment with Mahlavu [20]. Also, the outcome in the experiment with Huh-7 [11], in the experiment on Huh-7 [13], with Huh-7 [21] and in the experiment with Mahlavu [22] was Active.

Take `COc1ccc2c3c(c4cc(OC)c(OC)cc4c2c1)CN1CCCCC1C3O` (racemic): the viability at 1 µM with Mahlavu [1] came to 62.7%; with Huh-7 [12], 81.7%; in the experiment on Mahlavu [23] it was 99%. Also, the Activity in the experiment with Mahlavu [2] came out at 0.13%; with Mahlavu [3], 0.07%; in the experiment with Huh-7 [5], 0.16%; in the experiment on Huh-7 [6], 62.9%; with Huh-7 [7], 7.7%; in the experiment on Huh-7 [9] it was 13.2%. Also, the Activity was 31.4% in the experiment with Mahlavu [10]; 0.07% with Huh-7 [14]; 25.4% in the experiment with Huh-7 [16]; 0% with Mahlavu [17]; 0.13% in the experiment on Huh-7 [18]; 5.52% with Huh-7 [19]. Also, the negative-log IC50 (pIC50) in experiment [4] is 7.92; in the experiment on Huh-7 [8], 6.10; in the experiment on MCF-10A, 6.70; in the experiment with Huh-7 [15], 6.30; in the experiment with Mahlavu [20], 8.00. Moreover, the result in the experiment with Huh-7 [11], in the experiment with Huh-7 [13], with Huh-7 [21] and in the experiment with Mahlavu [22] was Active.
